Experimental data of several laboratories.
Lines come from different studies, so protocols differ. ≈ marks a conversion by molar mass, not a printed value.

Structure (SMILES) | tested on | assay | test system | conditions | measurement | value
CCN(CC)CCCC(C)Nc1ccnc2cc(Cl)ccc12 (centres unmarked) | Plasmodium falciparum | parasite growth | W2 | drug-resistant strain, blood stage | IC50 | 0.1 µg/mL
C[C@@]1(O)CC[C@@]2(C)[C@@H](CC[C@@H]3[C@@H]2CC[C@]2(C)[C@@H]([N+](=O)[O-])CC[C@@H]32)C1 |  | 6 Hz seizures | mouse | intraperitoneal | ED50 | 8.8 mg/kg
CC(C(=O)NOCc1ccccc1)c1cccc(C(OC(=O)NOCc2ccccc2)c2ccccc2)c1 (centres unmarked) | FM3A | cell growth or viability |  | 48 h | IC50 | 11000 nM
CCCCCCCCCCOc1cc2c(O)c(C(=O)OCC)cnc2cc1OCC | Plasmodium falciparum | parasite growth, SYBR Green | W2 | blood stage | IC50 | < 5.7 nM
c1csc(-c2nnc3sc(Cc4ccc5c(c4)CCCC5)nn23)c1 | Plasmodium falciparum | parasite growth, SYBR Green | 3D7 | 72 h | EC50 | > 12500 nM
CC(C(=O)NCC1CCCCC1)c1cccc(C(OC(=O)NCC2CCCCC2)c2ccccc2)c1 (centres unmarked) | L1210 | cell growth or viability |  | 48 h | IC50 | 11000 nM
C[C@]12CC[C@H](O)C[C@@H]1CC[C@@H]1[C@@H]2CC[C@]2(C)[C@@H]([N+](=O)[O-])CC[C@@H]12 |  | 6 Hz seizures | mouse | intraperitoneal | ED50 | 83 mg/kg
CCOc1cccc(=O)c2c(C)n(Cc3ccc(Cl)cc3)c(C)c12 | Plasmodium falciparum | parasite growth, SYBR Green | 3D7 |  | EC50 | 590 nM
NNC(=O)c1ccncc1 | Mycolicibacterium aurum | microbial growth, agar dilution |  |  | MIC | 6.3 µg/mL (≈ 45.9 µM)
Nc1ccc(C(=O)O)c(O)c1 | Mycobacterium tuberculosis variant bovis | microbial growth | BCG |  | MIC | 0.125 µg/mL (≈ 0.816 µM)
Cc1sc(CNCCCNc2cc(=O)c3ccccc3[nH]2)c(I)c1C | Plasmodium falciparum | parasite growth, SYBR Green | 3D7 |  | EC50 | 339 nM
CONC(=O)OC(c1ccccc1)c1cccc(C(C)C(=O)NOC)c1 (centres unmarked) | FM3A | cell growth or viability |  | 48 h | IC50 | 10000 nM
COc1ccc(-n2ccnc2SCC(=O)Nc2cccc(C(F)(F)F)c2)c(OC)c1 | Plasmodium falciparum | parasite growth, SYBR Green | 3D7 |  | EC50 | 88.5 nM
Cc1cc(NC2Cc3cc(F)c(F)cc3C2)n2nc(C(C)(F)F)nc2n1 | Plasmodium falciparum | parasite growth | HB3 | drug-resistant strain, blood stage | EC50 | 21 nM
